RAM network inh = blocks the yeast RAM network; actives 1.8% (n = 190,000); S. cerevisiae dse1pr::URA3 reporter, 5-FOA growth OD615, 2 d; analog-sensitive cbk1-as2 kinase mutant strain; inhibition, % at 50 µM;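 active means inhibition above a set limit, 3 SD over mean compound inhibition, cut at about 8.4% in these data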;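 further: inhibition rescues growth on 5-FOA so higher OD means more RAM inhibition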
p47phox inh = p47phox (human) inhibition; actives 0.53% (n = 220,000); P14598; p47phox/p22phox peptide binding, fluorescence polarization, 2 h; inhibition, % at 24.7 µM;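 active means inhibition above about 30%, limit read from the data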
Dynein cargo inh = dynein cargo transport inhibition; 3617.4 mouse cells, GR-EGFP nuclear translocation imaging; test concentration mostly 20 µM; stimulated with dexamethasone, 1 µM; hits give low values; actives 0.47% (n = 220,000); AID 1381; z-score, hits read low;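 active means plate z-score of nuclear minus cytoplasmic receptor signal below a set negative limit, without overly bright fluorescence or cell loss, cut at about -3.5 in these data, passing the limit was not always enough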;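 further: z-score of nuclear minus cytoplasmic ring GR-EGFP intensity difference per well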
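Also added: dexamethasone, 1.0 µM final. Medium: tet-free, stripped-serum medium. Detection: fixed, Hoechst-stained cells imaged at 10x for EGFP. Read-out: nuclear-to-cytoplasmic GR-EGFP distribution per well. Times: induction 48 h, compound 1 h, agonist 30 min.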
p-CIP stab down = lowers stability of the mouse p/CIP coactivator protein; Q05BA5; F442A p/CIP-EGFP cells, EGFP fluorescence, 16 h; decrease of EGFP signal, % at 10 µM; actives 0.01% (n = 290,000); AID 1984;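 active means EGFP signal decrease of at least 30% at 10 µM or well 3 SD below plate mean, unless failing retest; inactive means the rest, including hits failing retest or dose response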
A number is an active result; . = inactive; / = no result given. Compounds with a hit are over-represented: about 1.9% of the library has one in this group of screens.

SMILES	RAM network inh	p47phox inh	Dynein cargo inh	p-CIP stab down
CCN1CCN(c2cc(-c3ccccc3)nc3cc(-c4cccc(F)c4)nn23)CC1	.	.	.	.
COc1cc(OC)c(NC(=O)CCCn2c(=O)oc3ccccc32)cc1Cl	11.3	.	.	.
Cc1ccc(S(=O)(=O)N2CCC(=O)N(C(COCc3cccc(Cl)c3)C(C)C)CC2)cc1 (stereo not drawn)	8.6	.	.	.
CCNC(=S)N1CCn2cccc2C1c1ccc(F)cc1 (stereo not drawn)	.	40.2	.	.
O=c1c(Br)c(Br)cnn1-c1ccccc1	.	.	-5.8	.
C=C(C)C1CC=C(C)/C(=N/NC(=O)COc2ccc(C)cc2)C1 (stereo not drawn)	.	.	.	.
Cc1c(OCc2ccc(C(=O)O)o2)ccc2c3c(c(=O)oc12)CCC3	9.4	.	.	.
Nc1ccccc1-c1nnc(-c2ccc(-c3ccccc3)cc2)o1	.	58	.	.
COc1ccc(CCNC(=O)c2noc(C)c2[N+](=O)[O-])cc1OC	/	/	/	.
Cc1ccc(C(=O)O/N=C(\N)c2nonc2N)cc1	.	.	.	.
COc1ccc(C(=O)C23CC4CC(C2)CC(C(=O)c2ccc(OC)cc2)(C4)C3)cc1	9.1	.	.	.
CC(=O)N1C(=O)C(=C2C=C(C)OC(C)=C2)c2ccccc21	.	.	.	.
CCSc1nnc(NC(=O)COc2ccc(Cl)cc2)s1	.	.	.	.
Cc1ccc(C(=O)OCCc2c(C)[nH]n(-c3ccccc3)c2=O)cc1	.	102	.	.
CC1CSC(N(C(=O)c2ccc(S(C)(=O)=O)cc2)c2ccc(Cl)cc2)=N1 (stereo not drawn)	/	/	/	.
Cc1cc(NC(=O)CSc2ccc(-c3nc4cc(C)c(C)cc4[nH]3)cn2)no1	10.0	.	.	.
O=C(Nc1ccccc1-c1nnc(SCc2ccc(Cl)cc2Cl)o1)c1ccccc1	10	.	.	.
CCOC(=O)c1c(CSC(=N)N)n(C)c2cc(Br)c(OC(C)=O)cc12	/	.	.	.
NC(=O)CN1C(=O)C(=O)N(Cc2cccc(C(F)(F)F)c2)C1=O	/	/	/	.
O=C(CSc1nnc(CNC(=O)c2cccs2)o1)Nc1ccc(F)cc1F	/	/	/	.
COc1ccc(N(CC(=O)Nc2ccccc2OC)S(=O)(=O)c2ccc(NC(C)=O)cc2)cc1	/	/	/	.
COc1cc(Sc2ccc(C)cc2)c(OC)cc1N	11	.	.	.
Cc1cc(C)cc(NC(=O)Nc2ccc3c(c2)N(C)C(=O)CS3)c1	.	.	.	.
COc1ccc(N=Nc2nc(-c3ccccc3)c(-c3ccccc3)[nH]2)cc1	11	.	.	.
CCOC(=O)C1C(=O)CC(=O)CC1CC(C)SCC (stereo not drawn)	.	79	.	.
SMILES	RAM network inh	p47phox inh	Dynein cargo inh	p-CIP stab down
CCOc1ccc2nc(COC(=O)c3ccco3)c(C(C)=O)[n+]([O-])c2c1	.	48	.	.
Cc1c(NC(=S)NC(=O)c2cccc(Br)c2)c(=O)n(-c2ccccc2)n1C	/	/	/	.
COc1ccc(CN(CC(=O)NC2CCCC2)C(=O)c2ccc(-c3ccccc3)[nH]2)cc1	8.8	.	.	.
C=COc1ccc(N2C(=O)c3ccccc3OC2C)cc1 (stereo not drawn)	/	/	/	.
O=c1c2ccccc2n(Cc2cccc(F)c2)c(=O)n1C1CCCC1	9.3	.	.	.
C/C(=N\NC(=O)C(O)c1ccccc1)c1ccc(Br)s1 (stereo not drawn)	/	/	/	.
Cc1ccc(NC(=O)c2ccc(CSc3ccccn3)cc2)c(O)c1	/	.	.	.
O=S1(=O)C=C(Sc2nnc(-c3ccccc3)o2)c2ccccc21	.	.	-4.1	.
CCOc1ccc(C2C(C(=O)c3ccco3)=C(O)C(=O)N2CCN2CCOCC2)cc1 (stereo not drawn)	/	/	/	.
Cc1ccc(SCc2ccc(C(=O)Nc3cccc([N+](=O)[O-])c3)cc2)cc1	9.6	.	.	.
Cc1cc(S(=O)(=O)N(Cc2ccc(C(C)(C)C)cc2)Cc2cccs2)ccc1-n1cnnn1	9.3	.	.	.
Oc1ccccc1N=Nc1nc(-c2ccccc2)c(-c2ccccc2)[nH]1	8.6	.	.	.
O=C(Cc1ccccc1)N(c1ccc(F)cc1)C1C=CS(=O)(=O)C1 (stereo not drawn)	.	.	.	.
COc1ccc(S(=O)(=O)c2c(O)cc(C)c(NS(=O)(=O)c3ccccc3)c2C)cc1	/	/	/	.
Cc1ccc(SCc2ccc(C(=O)Nc3cc([N+](=O)[O-])ccc3C)cc2)cc1	10	.	.	.
CCSc1nnc(NC(=O)COc2cccc3ccccc23)s1	9.7	.	.	.
O=C1c2sc3nc4c(c(=O)n3c2C(=O)N1c1ccccc1)CCC4	.	.	.	.
Cc1ccc(CNC(=O)COC(=O)CCCOc2ccc(Cl)cc2Cl)cc1	.	72	.	.
COc1ccc(CCNC(=O)CSc2cn(Cc3ccccc3)c3ccccc23)cc1OC	10	.	.	.
O=CN1CCN(C(=O)CC(c2ccccc2)c2cc(Br)ccc2O)CC1 (stereo not drawn)	/	/	/	.
Cc1ccc(C(=O)C(C(=O)/C=C/c2ccccc2)=C2SCCCS2)cc1	.	.	-4.5	.
CN(C)CCCNc1cc(C(C)(C)C)nc2c(-c3ccc(Cl)cc3)cnn12	/	65	.	.
COCCNC(=O)C(c1ccc(C)o1)N(Cc1ccc(OC)cc1)C(=O)Cn1nnc2ccccc21 (stereo not drawn)	11	.	.	.
C=CCN(c1ccc(C(=O)NCCN2CCOCC2)cc1)S(C)(=O)=O	/	/	/	.
Cc1ccc(/C=N/NC(=O)c2ccc(C(=O)N/N=C/c3ccc(C)s3)o2)s1	10	.	.	.
SMILES	RAM network inh	p47phox inh	Dynein cargo inh	p-CIP stab down
COc1cc(CNc2nnnn2C)cc(OC)c1OC	/	/	/	.
Cc1cc(/C=C(/C#N)c2cccc(F)c2)c(C)n1-c1cccnc1	.	.	.	.
CC(C)N(Cc1nc(-c2ccccc2)no1)S(=O)(=O)c1ccccc1	.	.	.	.
C/C(=N\Nc1ccc(S(N)(=O)=O)cc1[N+](=O)[O-])c1ccc2c(c1)OCO2	.	37.5	.	.
CC(=O)c1cccc(OCC(O)CN2CCN(C(=O)c3ccco3)CC2)c1 (stereo not drawn)	/	/	/	.
O=C(O)CNc1ncccc1[N+](=O)[O-]	.	50	.	.
Cc1[nH]ccc2c1[nH]c1cc(=O)ccc12	/	46	.	.
S=c1[nH]nc(NCCCN2CCOCC2)s1	/	77.7	.	.
O=C(O)c1ccc(Cn2cc(/C=C\[N+](=O)[O-])c3ccccc32)o1	/	/	/	.
CN(C)c1nc(OCCOC(=O)COc2ccc(Cl)cc2Cl)nc(N(C)C)n1	.	.	.	.
COc1cc(/C=C/C(=O)N2CC(C)OC(C)C2)cc(OC)c1OC (stereo not drawn)	/	/	/	.
Cc1cc(C)nc(NC(=NCCc2c[nH]c3ccccc23)NC(=O)Nc2ccccc2)n1	.	.	.	.
Cc1cc(C)nc(NC(=NCCc2c[nH]c3ccccc23)NC(=O)c2ccco2)n1	9.8	.	.	.
